Screening data: PubChem, several laboratories
PHOSPHO1 inh: PubChem AID 1565 | recombinant PHOSPHO1, absorbance phosphatase assay | inhibition, % at 13.3 µM | 290,000 compounds, 1.1% hits; in the data active means inhibition above about 60%
CHT block: inhibitors of human choline transporter CHT. High affinity choline transporter 1 (Homo sapiens), Q9GZV3. CHT-expressing cells, membrane potential dye, choline response; hits give low values. B-score at 10 µM. 310,000 compounds, 0.86% hits. AID 488975, 2010;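 active means B-score over 3 SD under the library average, and starting fluorescence ratio not unusually high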;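 further: choline stimulus applied at its EC90 after an EC20 pre-addition; B-score computed on integrated fluorescence ratio after choline addition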
Target sequence (Q9GZV3 whole entry, looked up): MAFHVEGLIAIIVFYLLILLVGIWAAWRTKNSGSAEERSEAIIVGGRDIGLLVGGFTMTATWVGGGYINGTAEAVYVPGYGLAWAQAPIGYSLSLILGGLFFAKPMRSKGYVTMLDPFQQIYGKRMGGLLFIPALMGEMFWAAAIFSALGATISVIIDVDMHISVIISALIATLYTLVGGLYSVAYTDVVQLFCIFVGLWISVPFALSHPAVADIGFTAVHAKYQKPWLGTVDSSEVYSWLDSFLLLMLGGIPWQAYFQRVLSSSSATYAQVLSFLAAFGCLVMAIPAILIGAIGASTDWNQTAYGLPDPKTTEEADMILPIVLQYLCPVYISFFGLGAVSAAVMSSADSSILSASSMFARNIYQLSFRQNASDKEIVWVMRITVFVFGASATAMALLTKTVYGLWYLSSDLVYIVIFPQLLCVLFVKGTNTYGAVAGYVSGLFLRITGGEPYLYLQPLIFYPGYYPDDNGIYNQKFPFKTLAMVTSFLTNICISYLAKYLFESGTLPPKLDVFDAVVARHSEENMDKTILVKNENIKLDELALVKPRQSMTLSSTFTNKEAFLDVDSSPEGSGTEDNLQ
HSF-1 act: HSF-1 activators, primary screen, NIH3T3-HGL cells, MG132 stress, luminescence, single point | activation, % at 9 µM | 300,000 compounds, 1.7% hits | NIH3T3-HGL HSF-1 luciferase reporter, 8 h; 100% = twice DMSO control signal;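 active means mean replicate activation of at least 50% with a set share of replicates each reaching 50%; inconclusive means only one of those two conditions met; inactive means mean below 50% and too few replicates reaching it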
HSF1 inhib: HSF1 inhibitors in luciferase reporter cells, primary screen, cell-based, NIH3T3, luminescence; NIH3T3-HGL HSE-luciferase, MG132-induced, luminescence 8 h; hits give low values; activity change, negative = inhibition, % at 7.5 µM (by protocol); 300,000 compounds, 0.77% hits; AID 2098, 2009;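 active means more than half of replicate wells show activity change below -50%, luminescence cut by over half; inconclusive means some wells, but at most half, below -50%; inactive means no replicate well below -50%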;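 further: luciferase reports HSF-1 transcriptional activity via heat shock element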
CHT PAM: CHT positive allosteric modulators, primary screen, cell-based, membrane potential dye, choline EC20; High affinity choline transporter 1 (Homo sapiens), Q9GZV3; CHT-expressing cells; hits give high values; LV-AA mutant CHT in HEK293 cells; B-score at 10 µM; 310,000 compounds, 0.49% hits; AID 488977, 2010;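 active means initial fluorescence not abnormally high and integrated response B-score, plate-corrected, over 3 SD above library mean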
Hep lipid drop: inhibitors of hepatocyte lipid droplet formation, primary screen, imaging, high-throughput imaging, BODIPY stain; AML12 mouse hepatocytes, oleate lipid droplets; inhibition, % at 6.5 µM; 240,000 compounds, 0.4% hits; AID 1656, 2009;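 active means lipid droplet intensity inhibited by at least 50%, with more than 500 cells counted; inconclusive means wells with under 300 cells, treated as cytotoxic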
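Assay system: AML12 mouse liver cells | Compound dosing: One dose, 6.5 µM compound | Read-out basis: Droplet intensity reduction, % inhibition | Measured by: Fluorescence imaging, 20x objective, two fields per well | Schedule: Overnight treatment with compound plus oleate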
Each line names hits and unclear results; the compound was inactive in the other large screens. In the library only some 4.9% were active in any assay of this set; here they are far more common.

COc1cc2cc(NC(C)=O)cc(NCc3ccccc3)c2cc1OC	HSF-1 act 66 (no result: Hep lipid drop)
Cc1ccc(NCc2nc3ccccc3n2C)cc1	none
O=C(COC(=O)/C=C/c1ccccc1)NCc1ccc(Cl)cc1	none
Cc1ccc(/C=C2\SC(=S)N(CCCC(=O)NNC(=O)c3ccccc3O)C2=O)cc1	HSF1 inhib -52
CC(=O)Nc1sc(C)c(C)c1CN1CCN(S(=O)(=O)c2ccccc2)CC1	none
Cc1ccc(OCC(=O)Nc2ccc(C(N)=O)cc2)cc1	none
Cc1ccc(N2CCN(S(=O)(=O)N3CCCCC3)CC2)cc1C	none
O=C(Nc1ccccc1N1CCN(C(=O)c2ccccc2)CC1)c1ccc([N+](=O)[O-])o1	none (no result: CHT block, CHT PAM)
Cn1c(CN2CCN(c3ccc(Cl)cc3)CC2)nc2ccccc21	HSF-1 act 63.8 (no result: Hep lipid drop)
CCC(c1nnnn1CCc1ccccc1)N(Cc1ccco1)Cc1cc2cc(C)cc(C)c2[nH]c1=O (configuration not stated)	HSF-1 act 58
CCN(CC)c1ccc(CNc2nc3ccccc3n2CCN2CCOCC2)cc1	HSF1 inhib -59.8
S=c1[nH]nc(-c2ccc(Cl)cc2)n1-c1ccc(Cl)cc1	none
CCC(C)[C@H](N)c1nnc(SCC(=O)Nc2cccc(Cl)c2)o1 (some centres not stated)	HSF-1 act 108 (no result: Hep lipid drop)
O=C(NC1CCCCC1)c1ccc(CS(=O)Cc2ccc(Cl)cc2)o1 (configuration not stated)	none
CCOc1ccc(C(CC(=O)O)NC(=O)C2c3ccccc3Oc3ccccc32)cc1 (configuration not stated)	none
NS(=O)(=O)c1cccc(NC(=O)CSc2nc3ccccc3[nH]2)c1	none
CCC(=O)N(CCC(c1ccccc1)c1ccco1)Cc1cccs1 (configuration not stated)	CHT PAM 9.5 (no result: Hep lipid drop)
CCOC(=O)c1c(NC(=O)CSc2nnc(-c3c[nH]c4ccccc34)n2C)sc2c1CCCC2	HSF1 inhib -56
Cc1nonc1NC(=O)c1oc2ccc(F)cc2c1C	none
Cc1ccc(S(=O)(=O)c2c(N)n(-c3ccccc3)c3nc4ccccc4nc23)cc1	HSF-1 act 66
O=C(O)COc1ccccc1C(Nc1cccnc1)c1cc(Cl)c2cccnc2c1O (configuration not stated)	PHOSPHO1 inh 84 (no result: CHT block, CHT PAM)
Brc1ccc(-c2csc(NNC3=NCCCCC3)n2)cc1	PHOSPHO1 inh 88 (no result: Hep lipid drop)
Cc1ccc(C(=O)N2CCN(c3ccc(F)cc3)CC2)cc1S(=O)(=O)N1CCCCC1	none
O=C(Nc1cccn(Cc2c(Cl)cccc2Cl)c1=O)c1ccccc1Cl	HSF-1 act 89 (no result: Hep lipid drop)
O=C(CC(Sc1ccc(Br)cc1)C(=O)O)c1ccc(Br)cc1 (configuration not stated)	CHT block -6.99 (no result: Hep lipid drop)
COc1cc(/C=C/c2ccc3cccc(OC)c3n2)c(OC(C)=O)c([N+](=O)[O-])c1	none (no result: Hep lipid drop)
CCOc1cc(CNc2ccccc2SC)ccc1O	none
CC(=O)N/N=C(/C)c1ccc(NC(=O)c2csc(C)c2C)cc1	HSF-1 act 70.9
Cc1cc(=O)oc2c(C(=O)/C=C\c3cccs3)c(O)ccc12	HSF-1 act 61
Cc1[nH]n(-c2ccccc2)c(=S)c1C=Nc1cccc([N+](=O)[O-])c1	PHOSPHO1 inh 107.1, HSF1 inhib -59.5 (no result: Hep lipid drop)
Cc1cc(C)cc(NC(=O)Cn2nnc(C(=O)NCc3cccs3)c2N)c1	none
C=CCOc1ccc(CNCc2cccnc2)cc1OCC	none (no result: PHOSPHO1 inh)
CCOC(=O)NCc1ccc(Cl)c(Cl)c1	none
Nc1nc(CSc2ncn(-c3ccccc3)n2)cs1	HSF1 inhib -86
O=c1/c(=C/c2ccccc2)sc2nnc(-c3cccs3)n12	HSF-1 act 64
COc1cc(/C=N/Nc2ccccc2[N+](=O)[O-])ccc1OC(=O)c1ccccc1F	none
COc1ccccc1CNC(=O)N1CCN(c2ccccc2C)CC1	HSF1 inhib -72
O=c1c(-c2ccccc2)c1-c1ccccc1	none (no result: CHT block, CHT PAM)
COc1ccc2cc(C(=O)N3CCc4ccccc43)[nH]c2c1	HSF-1 act 52
CCC(C)Sc1ccc(-c2nc3ccc(C)cn3c2NCc2ccccc2)cc1OC (configuration not stated)	none (no result: PHOSPHO1 inh, Hep lipid drop)
CC1c2ccsc2CCN1C(=O)NC(=O)c1ccc(Cl)cc1 (configuration not stated)	HSF-1 act 71
CCOC(=O)c1ccc(NC(=O)CC2COc3ccccc3O2)cc1 (configuration not stated)	HSF1 inhib -81
CC(=O)N(Cc1c(C)nn(-c2ccccc2)c1Cl)c1ccc(Cl)cc1	none (no result: Hep lipid drop)
O=[N+]([O-])c1cc(Cl)cc(/C=N/NC(=S)Nc2ccc(S(=O)(=O)N3CCOCC3)cc2)c1O	CHT block -8.77
C/C(=N/NS(=O)(=O)c1ccc(Cl)cc1)c1ccc2c(c1)OCO2	none (no result: PHOSPHO1 inh, Hep lipid drop)
CCOC(=O)CSc1nc2cc(C)ccc2cc1C#N	none (no result: Hep lipid drop)
COc1cccc(OC)c1C(=O)Nc1sc2c(c1C(N)=O)CCN(Cc1ccccc1)C2	none
O=C(c1ccccc1)N1CCN(CC(O)Cn2ccc3ccccc32)CC1 (configuration not stated)	PHOSPHO1 inh 66
CC(C)C[C@H](NC(=O)C1CC(=O)N(c2ccc(F)cc2)C1)C(=O)N1CCCCC1 (some centres not stated)	none
C=CCN1C(=O)c2ccc(C(=O)OCC(=O)Nc3ccc(S(N)(=O)=O)cc3)cc2C1=O	none (no result: PHOSPHO1 inh, Hep lipid drop)
CC[n+]1ccc2cc(OC)c(OC)cc2c1Cc1ccc(OC)c(OC)c1	CHT PAM 6.27
CCCn1c2ccccc2c2nnc(SC(CC)C(=O)Nc3sc4c(c3C#N)CCCC4)nc21 (configuration not stated)	PHOSPHO1 inh 61
O=C(N/N=C/C(Br)=C/c1ccccc1)c1cccs1	HSF-1 act 130
CN=C(Nc1cccnc1)c1cccc(C(F)(F)F)c1	none (no result: PHOSPHO1 inh, Hep lipid drop)
Cc1cccc(-n2ncc3c(N(C)C4CCCCC4)ncnc32)c1	HSF1 inhib -91.3
CC(=O)N1CCN(S(=O)(=O)c2cccc(C(=O)Nc3nc4ccccc4[nH]3)c2)CC1	none (no result: Hep lipid drop)
Nc1cc2c3c(cccc3c1)C(=O)N(CCN1CCCC1)C2=O	Hep lipid drop inconclusive
CC(=O)c1ccc(NC(=O)CO/N=C(\C)c2cccs2)cc1	none
CCOc1cccc(-c2c(C(=O)N/N=C/c3ccco3)nnn2-c2nonc2N)c1	none
